Measured values reported in ChEMBL document CHEMBL1127318, “Hypoxia-selective antitumor agents. 8. Bis(nitroimidazolyl)alkanecarboxamides: a new class of hypoxia-selective cytotoxins and hypoxic cell radiosensitisers” (J Med Chem, 1994).

How the values were obtained:
CHO-AA8 [1] = test: Concentration required to reduce AA8 cell numbers to 50% of controls in a growth inhibition microassay; type: functional, cell-based; conditions: Cricetulus griseus
Procedure, shortened: (§1)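 Cells kept as log-phase monolayers in antibiotic-free Alpha MEM with 10% heat-inactivated FCS. Per well: 200 AA8, 300 UV4, 50 EMT6 or 1000 FME cells. Drug added 24 h after seeding and removed after 18 h. Cell mass (protein, methylene blue absorbance) read 72–78 h after washout. IC50 = concentration giving 50% of the mean of eight controls on the same plate.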

CHO-AA8 [2] = test: Average intracellular compound concentration when the hypoxic SER=1.6.; type: functional, Cricetulus griseus
Procedure, shortened: (§2)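 Hypoxic stirred AA8 suspensions (10⁷ cells) incubated 30 min at the C1.6 concentration. Cells and supernatant separated by centrifugation and extracted into MeCN. Drug measured by C18 HPLC with formate pH 4.5/MeCN gradient, absorbance 320 nm. Values corrected for recovery using spiked medium or lysed pellets. Mean intracellular concentration calculated assuming 11.6 µL cell water and 1.1 µL pellet extracellular water per 10⁷ cells.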

CHO-AA8 [3] = test: Compound concentration at which sensitizer enhancement ratio =1.6 under hypoxia.; type: functional, Cricetulus griseus
Procedure, shortened: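 Stirred AA8 suspensions gassed 60 min with 5% CO2 in N2. Drug added 30 min before ⁶⁰Co irradiation at 37 °C (ca. 2 Gy/min, typically 6 Gy steps). Clonogenic survival taken against unirradiated cells from the same culture. Linear-quadratic fit gives D10; SER = D10 without/with drug, determined over a range of concentrations to estimate C1.6. Only concentrations with minimal drug toxicity during irradiation were used.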

CHO-AA8 [4] = test: (§3) Compound concentration required to reduce cell survival to 10% of control values under hypoxic condition; type: cell-based, Cricetulus griseus; conditions: chinese hamster
Procedure, shortened: (§4)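 Chinese hamster AA8 cells at plateau phase, 10⁶/mL, in magnetically stirred 10-mL suspensions. Gassed continuously with 5% CO₂ in N₂ (hypoxic) or in air (aerobic); cells and drug preequilibrated under the gas for 60 min. Clonogenic plating efficiency read every 0.5–1 h for up to 8 h at several drug concentrations. Concentration × time for 10% survival (CT10) estimated at each concentration.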

[5] = (§5) In vitro therapeutic index (aerobic IC50 / hypoxic C1.6); type: cell-based, Cricetulus griseus; conditions: chinese hamster, CHO-AA8 cells; read-out: TI
Procedure, shortened: (§6)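 Hypoxic C1.6: stirred AA8 gassed with 5% CO₂/N₂ 60 min, drug 30 min, ⁶⁰Co irradiation at 37 °C (~2 Gy/min). D10 from linear-quadratic fit; concentration giving SER 1.6 interpolated. Index = IC50/C1.6.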

[6] = Partition coefficient (logP); type: physicochemical; conditions: octanol/water
Procedure, shortened: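 log P octanol computed with CLOGP rather than measured.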

EMT6 = test: Aerobic cytotoxicity against murine mammary carcinoma EMT6 cells in a growth inhibition microassay; type: functional, Mus musculus; procedure, shortened: as §1
FME = test: Aerobic cytotoxicity against human melanoma FME cells in a growth inhibition microassay; type: functional; procedure, shortened: as §1
UV4 = test: Aerobic cytotoxicity against UV4 cells in a growth inhibition microassay; type: functional, Cricetulus griseus; procedure, shortened: as §1
[7] = Ratio of mean intracellular to extracellular compound concentration determined under hypoxic condition.; type: functional, cell-based
Procedure, shortened: (§7)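 AA8 suspension (10⁷ cells) made hypoxic with 5% CO₂ in N₂, exposed 30 min at 37 °C to drug at the C1.6. Supernatant and lysed pellet extracted in MeCN. Assayed by C18 HPLC (formate pH 4.5/MeCN gradient, 320 nm), corrected for spiked recoveries. Intracellular level from 11.6 µL cell water/10⁷ cells, with [¹⁴C]sucrose and ³H₂O spaces. Result expressed as Ci/Ce.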

[8] = The ratio of aerobic CT10 to hypoxic CT10.; type: functional
Procedure, shortened: (§8)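 Clonogenic assay on stirred plateau-phase AA8 suspensions (10⁶/mL), gassed with 5% CO₂ in air or in N₂ after 60 min preequilibration. Survival sampled every 0.5–1 h up to 8 h at several drug concentrations. CT10 taken at each concentration. Interpolated aerobic CT10 divided by hypoxic CT10 at the same time; ranges cover 1–8 h exposure.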

CHO-AA8 [9] = test: as §3; type: functional, Cricetulus griseus
Procedure, shortened: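 Plateau-phase AA8 cells (10⁶/mL) in magnetically stirred 10-mL cultures, gassed continuously with N2 plus 5% CO2. Cells and drug pre-equilibrated 60 min. Clonogenic plating every 0.5–1 h for up to 8 h at several concentrations. CT10 (concentration × time for 10% survival) estimated at each concentration.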

CHO-AA8 [10] = test: Average intracellular compound concentration when the hypoxic SER=1.6; type: functional, Cricetulus griseus; procedure, shortened: as §2
CHO-AA8 [11] = test: Average intracellular compound concentration where the hypoxia sensitizer enhancement ratio (SER)=1.6; type: functional, Cricetulus griseus; procedure, shortened: as §2
CHO-AA8 [12] = test: Average intracellular compound concentration where the sensitizer enhancement ratio (SER)=1.6 under hypoxia; type: functional, Cricetulus griseus; procedure, shortened: as §2
CHO-AA8 [13] = test: Compound concentration required to reduce cell survival to 10% of control values under hypoxic condition.; type: cell-based, Cricetulus griseus; conditions: chinese hamster; procedure, shortened: as §4
[14] = as §5; type: functional; procedure, shortened: as §6
[15] = Ratio of mean intracellular to extracellular compound concentration determined under hypoxic conditions 30 mins after exposure to compound at C1.6 concentration; type: functional, cell-based; procedure, shortened: as §7
CHO-AA8 [16] = test: as §5; type: functional, Cricetulus griseus
Procedure, shortened: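 C1.6 is the concentration giving SER 1.6 in hypoxic stirred AA8 suspensions exposed to drug for 30 min before ⁶⁰Co irradiation at 37 °C.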

[17] = The ratio of aerobic CT10 to hypoxic CT10; type: functional; procedure, shortened: as §8

| SMILES | IC50 (CHO-AA8 [1]) | C1.6 (CHO-AA8 [2]) | C1.6 (CHO-AA8 [3]) | CT10 (CHO-AA8 [4]) | selectivity ratio [5] | logP [6] | Hypersensitivity factor (EMT6) | Hypersensitivity factor (FME) | Hypersensitivity factor (UV4) | Uptake ratio [7] | Ratio [8] | CT10 (CHO-AA8 [9]) | C1.6 (CHO-AA8 [10]) | C1.6 (CHO-AA8 [11]) | C1.6 (CHO-AA8 [12]) | CT10 (CHO-AA8 [13]) | TI [14] | Uptake ratio [15] | TI (CHO-AA8 [16]) | Ratio [17] |
| --- | --- | --- | --- | --- | --- | --- | --- | --- | --- | --- | --- | --- | --- | --- | --- | --- | --- | --- | --- | --- |
| Cc1ncc([N+](=O)[O-])n1CCNC(=O)CCn1ccnc1[N+](=O)[O-] | 5.5 mM | 0.42 mM | 0.7 mM | 12 mM-hr | 7.9 | -0.99 | 2.5 | 2.9 | 0.9 | 0.6 | > 7 | – | – | – | – | – | – | – | – | – |
| Cc1ncc([N+](=O)[O-])n1CCNC(=O)CCCn1ccnc1[N+](=O)[O-] | 7.2 mM | 0.21 mM | 0.63 mM | 0.37 mM-hr | 11 | -1.28 | 1.3 | 4.6 | 1.4 | 0.33 | 8 | – | – | – | – | – | – | – | – | – |
| Cc1ncc([N+](=O)[O-])n1CCNC(=O)CCCCCn1ccnc1[N+](=O)[O-] | – | 0.36 mM | 0.65 mM | – | 1.2 | -0.22 | – | – | – | 0.55 | > 17 | 1.5 mM-hr | – | – | – | – | – | – | – | – |
| O=C(CCCn1ccnc1[N+](=O)[O-])NCCn1ccnc1[N+](=O)[O-] | – | – | 1.54 mM | 3.4 mM-hr | 1.7 | -1.55 | – | – | – | 0.5 | > 6 | – | 0.77 mM | – | – | – | – | – | – | – |
| COCC(O)Cn1ccnc1[N+](=O)[O-] (centres undefined) [MISONIDAZOLE] | – | – | – | – | – | – | 3.6 | 1.9 | 1.4 | – | 25 | – | – | 0.4 mM | 0.43 mM | 8.3 mM-hr | 28 | 0.9 | – | – |
| Cc1ncc([N+](=O)[O-])n1CCNC(=O)Cn1c([N+](=O)[O-])cnc1C | 7.7 mM | 4.1 mM | 2.7 mM | – | 2.8 | -0.76 | 4.4 | 2.3 | 1 | 1.5 | 2 | – | – | – | – | 50 mM-hr | – | – | – | – |
| O=C(CCn1ccnc1[N+](=O)[O-])NCCCn1ccnc1[N+](=O)[O-] | 6.1 mM | – | – | 2.5 mM-hr | – | -1.55 | 3.5 | 3.9 | 1.2 | – | 6.5 | – | – | – | – | – | – | – | – | – |
| O=C(CCCn1ccnc1[N+](=O)[O-])NCCn1ccnc1 | 24 mM | – | – | – | – | 1.32 | 4.2 | 3 | 1.3 | – | 8 | – | – | 1.32 mM | 4 mM | 26 mM-hr | 6 | 0.33 | – | – |
| O=C(CCCn1ccnc1[N+](=O)[O-])NCCn1cnc([N+](=O)[O-])c1 | – | >0.36 mM | >1.1 mM | > 15 mM-hr | < 1.6 | -1.55 | – | – | – | – | – | – | – | – | – | – | – | – | – | – |
| Cc1ncc([N+](=O)[O-])n1CCNC(=O)Cn1ccnc1[N+](=O)[O-] | 4.7 mM | 0.54 mM | 1.08 mM | 11 mM-hr | 4.3 | -1.03 | 2.2 | 2.1 | 1 | 0.5 | 2.4 | – | – | – | – | – | – | – | – | – |
| Cc1ncc([N+](=O)[O-])n1CCNC(=O)CCCCn1ccnc1[N+](=O)[O-] | 3.8 mM | 0.48 mM | 0.93 mM | 6 mM-hr | 4 | -0.79 | 1.7 | 3.5 | 1.2 | 0.52 | > 7 | – | – | – | – | – | – | – | – | – |
| O=[N+]([O-])c1nccn1CC(O)CNCCBr (centres undefined) | 0.15 mM | – | 0.13 mM | 0.18 mM-hr | – | – | 1.6 | 1 | 5.9 | – | 20 | – | – | – | – | – | – | – | 1.1 | – |
| O=C(CCCn1ccnc1[N+](=O)[O-])NCCn1cncc1[N+](=O)[O-] | > 4.2 mM | 0.27 mM | 0.9 mM | 0.8 mM-hr | > 4.7 | -1.55 | >1.7 | >2.1 | – | 0.3 | > 30 | – | – | – | – | – | – | – | – | – |
| Cc1ncc([N+](=O)[O-])n1CCO [METRONIDAZOLE] | 23 mM | – | – | 100 mM-hr | 1.7 | – | 1 | 1 | 1 | – | – | – | – | 17.3 mM | 13.3 mM | – | – | 1.3 | – | 5 |
